High-throughput results (PubChem)
This is a sample that favours compounds with a hit; in the whole collection about 2.6% have one here.
PGE2 EP2 inh: EP2 receptor (human) inhibition; AID 1422; C6 glioma cells expressing human EP2, cAMP TR-FRET; cells stimulated with saturating PGE2; P43116; inhibition, % at 25 µM; actives 0.52% (n = 260,000);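 active = percent inhibition above 40 after rounding to a whole number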;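 also: rat C6 glioma host cells with rolipram phosphodiesterase inhibitor present; the protocol text gives 20 µM as final concentration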
MC4R barr agon: activates human MC4R beta-arrestin recruitment; activation, % at 8.9 µM; P32245; actives 0.98% (n = 360,000); U2OS MC4R beta-arrestin complementation, luminescence; percent of melanotan II response, DMSO zero; AID 540308;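 active = activation above a per-plate cutoff, the mean activation of sample wells on that plate plus 3 SD, cut at about 8% in these data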
Target sequence (P32245 whole entry, looked up): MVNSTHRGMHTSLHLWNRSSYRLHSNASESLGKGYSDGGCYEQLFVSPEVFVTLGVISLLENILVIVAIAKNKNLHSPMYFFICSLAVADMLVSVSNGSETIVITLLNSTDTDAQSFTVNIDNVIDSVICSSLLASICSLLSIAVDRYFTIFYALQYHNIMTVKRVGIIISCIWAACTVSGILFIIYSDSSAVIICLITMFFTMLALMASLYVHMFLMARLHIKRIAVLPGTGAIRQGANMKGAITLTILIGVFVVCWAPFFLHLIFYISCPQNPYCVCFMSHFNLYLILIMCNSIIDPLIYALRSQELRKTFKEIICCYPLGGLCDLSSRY
MC4R antag cAMP: blocks human MC4R cAMP signaling | P32245 | actives 0.48% (n = 360,000) | inhibition, % at 6.5 µM | MC4R-expressing cells, MTII-stimulated cAMP, LANCE TR-FRET | AID 540295;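 active = inhibition above its plate's cutoff, the mean of tested wells on that plate plus 3 SD, cut at about 29% in these data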;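 also: 0% = Melanotan II alone and 100% = Melanotan II plus saturating MCL0020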
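Test system: U2OS cells stably expressing human melanocortin 4 receptor (MC4R); also added: Melanotan II challenge; compound: 6.5 µM single dose; timing: 30-min compound preincubation, 1-h Melanotan II challenge, 1-h detection, room temperature; signal: Eu-cAMP/anti-cAMP TR-FRET, emission 671 nm; repeats: one well per compound, no replicates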
Granule exo inh: lytic granule exocytosis inhibition; TALL-104 LAMP-1 surface exposure, flow cytometry; cells stimulated with thapsigargin and PMA; inhibition, % at 10 µM; actives 0.66% (n = 360,000);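 active = inhibition above about 55%, limit read from the data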
EP2 mod: modulates human prostaglandin E2 receptor EP2 signaling; EP2-expressing cells, cAMP HTRF FRET, PGE2 co-stimulation; induction, % at 25 µM; actives 0.83% (n = 260,000); AID 940;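 active = compounds whose cAMP rise, as percent of the full-agonist control response, exceeds 60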;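 also: rat C6 glioma line stably carrying human EP2 under a CMV promoter; the protocol text gives 20 µM as final concentration; 100% = response of wells given 1 µM PGE2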
T cell modulator: modulates CD8 T cell binding to vesicles; 2C CD8+ T cell-vesicle binding, flow cytometry; hits give low values; actives 0.068% (n = 330,000); AID 2052; response (vesicle binding), % at 7 µM;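 active = response, share of CD8 T cells binding vesicles, and their 90th percentile fluorescence all below set limits, cut at about 80% in these data, passing the limit was not always enough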;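 also: values below 100% mean blocked vesicle binding to the CD8+ T cells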
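incubation = binding step 1.5 h, 37 °C, antibody labelling 20 min, ice | test system = 2C mouse CD8+ T cells | read-out basis = percent CD8+ FL2 mean versus row control | controls = Peptide-free naked vesicles (low) and QL9 vesicles with 0.7% DMSO vehicle (high) | detection = flow cytometry of vesicle-bound cells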
Exocytosis CP01: lytic granule exocytosis inhibition; shares compounds with Granule exo inh; TALL-104 cells, LAMP-1 externalization, flow cytometry; stimulated with PMA plus thapsigargin; inhibition, % at 10 µM; actives 11% (n = 1,500); AID 651954; in the data active = inhibition above about 60%;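 also: 0% = stimulated vehicle wells and 100% = unstimulated wells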
* hit, by the source's call; x = no result shown.

SMILES	PGE2 EP2 inh	MC4R barr agon	MC4R antag cAMP	Granule exo inh	EP2 mod	T cell modulator	Exocytosis CP01
Nc1c(Cl)cc(-c2csc(NC(CO)c3nc4ccccc4n3CCOCCO)n2)cc1Cl (stereo not drawn)	5	-1	0	70*	x	223	-1
COc1ccccc1NC(=O)C1=C(C)NC2=C(C(=O)CCC2)C1c1ccc(Cl)c(Cl)c1 (stereo not drawn)	8	x	x	x	15	x	x
CC1CCN(CC(=O)Nc2ccccc2C(=O)NC2CC2)CC1	x	0	4	8	x	535	x
CCOc1ccccc1N(C(=O)c1ccco1)C(C(=O)NC1CCCC1)c1cccs1 (stereo not drawn)	x	-2	5	60*	x	93	-14
CCOc1ccc(S(=O)(=O)N2CCN(Cc3ccc4c(c3)OCO4)CC2)cc1C	x	-2	-3	65*	x	271	-14
CN(Cc1ccccc1F)c1nc(-c2cccnc2)nc2ccccc12	x	0	10	100*	x	250	4
COc1ccc(CC(=O)NCC2CCCN(Cc3ccc(OC(F)(F)F)cc3)C2)cc1 (stereo not drawn)	x	-1	7	66*	x	161	-12
CC(=O)c1c(C)nc(-c2ccccc2)n1O	4	0	2	1	-3	756	x
O=C(c1ccc(CS(=O)Cc2cccc(Cl)c2)o1)N1CCN(c2ccc(F)cc2)CC1 (stereo not drawn)	x	-1	2	0	x	x	x
COCCn1c(SC(C)C(=O)NCC2CCCO2)nc2sc3c(c2c1=O)CCC3 (stereo not drawn)	x	0	2	59*	x	122	-13
CC(C)(CC(=O)O)CC(=O)O	x	-1	-2	-5	x	286	x
CCc1cc2c(C)cc(C)cc2nc1SCC(=O)Nc1ccc2c(c1)OCO2	7	x	x	x	34	x	x
NC(CCc1ccccc1)c1csc(Nc2ccc(C(=O)NCCO)cc2)n1 (stereo not drawn)	x	1	7	-1	x	x	x
COc1ccc(Oc2nc(-c3cccnc3)nc3ccccc23)cc1	11	-2	12	88*	44	400	-2
CCN(CC)c1ccc2cc(-c3nc(-c4cc5ccccc5oc4=O)cs3)c(=O)oc2c1	x	2	0	81*	x	x	14
Cc1cc(C)cc(Cn2ncc(Cl)c(Cl)c2=O)c1	11	x	x	x	5	407	x
O=C(Cc1ccc(Cl)cc1)Nc1ccc(CN2CCCCC2)cc1	20	-3	5	56*	-52	192	-4
c1ccc(OCCN2CCN(C(c3ccccc3)c3ccccc3)CC2)cc1	x	0	-5	84*	x	165	-5
Cc1csc(=O)n1CC(=O)OCC(=O)NCc1ccc(Cl)cc1Cl	x	0	10	2	x	156	x
